These results are taken from ChEMBL document CHEMBL1128543, “Computer-aided design and synthesis of 5-substituted tryptamines and their pharmacology at the 5-HT1D receptor: discovery of compounds with potential anti-migraine properties” (J Med Chem, 1995).

The species named for experiment [1] is Oryctolagus cuniculus. Kind of experiment: (§1) Intrinsic activity against 5-hydroxytryptamine 1 receptor using rabbit saphenous vein assay. The format is tissue-based. The essentials:
(§2)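 Male New Zealand White rabbit saphenous vein rings (4–5 mm) in Krebs–Henseleit at 37 °C, pH 7.4, gassed with 95% O₂:5% CO₂, under 2 g passive force. Tissues got 30 min pargyline (500 μM) and phenoxybenzamine (0.3 μM), then were washed and checked with 1 μM 5-HT. A cumulative 5-HT curve was followed 60 min later by a test agonist curve. Potency is p[A₅₀]; α is test max/5-HT max; n ≥ 3.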

In experiment [2] the target is 5-hydroxytryptamine receptor 1D (Homo sapiens) (UniProt P28221). Described as §1. The format is tissue-based. The settings on record: Oryctolagus cuniculus, target entry is the homologue from another species. The essentials:
as §2

Experiment [3] concerns the target D(1A) dopamine receptor (Homo sapiens) (UniProt P21728). Nature of the experiment: Binding affinity was evaluated by Dopamine receptor D1 agonism in the calf striatum by displacing SCH 23390. The format is tissue-based. The settings on record: Oryctolagus cuniculus.
The target in experiment [4] is D(2) dopamine receptor (Homo sapiens) (UniProt P14416). Kind of experiment: Binding affinity against Dopamine receptor D2 using rabbit saphenous vein assay. The format is tissue-based. The settings on record: Oryctolagus cuniculus, target entry is the homologue from another species.
The target of experiment [5] is 5-hydroxytryptamine receptor 1D (Homo sapiens) (UniProt P28221). Kind of experiment: The compound was tested for intrinsic activity against 5-HT1D receptor. The settings on record: Oryctolagus cuniculus. The method, boiled down:
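Rabbit saphenous vein rings (male New Zealand White; 4–5 mm) mounted on tungsten wires in Krebs–Henseleit buffer, pH 7.4, 37 °C, gassed with 95% O2/5% CO2, at 2 g passive force. Pretreated for 30 min with pargyline (500 μM) and phenoxybenzamine (0.3 μM), then washed. Cumulative 5-HT curve, then after 60 min a test agonist curve. Potency is p[A50]; α is test maximum/5-HT maximum; n ≥ 3.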

The target in experiment [6] is T1, Muscarinic acetylcholine receptor M2 (Homo sapiens) (UniProt P08172).
T1 sequence (whole entry): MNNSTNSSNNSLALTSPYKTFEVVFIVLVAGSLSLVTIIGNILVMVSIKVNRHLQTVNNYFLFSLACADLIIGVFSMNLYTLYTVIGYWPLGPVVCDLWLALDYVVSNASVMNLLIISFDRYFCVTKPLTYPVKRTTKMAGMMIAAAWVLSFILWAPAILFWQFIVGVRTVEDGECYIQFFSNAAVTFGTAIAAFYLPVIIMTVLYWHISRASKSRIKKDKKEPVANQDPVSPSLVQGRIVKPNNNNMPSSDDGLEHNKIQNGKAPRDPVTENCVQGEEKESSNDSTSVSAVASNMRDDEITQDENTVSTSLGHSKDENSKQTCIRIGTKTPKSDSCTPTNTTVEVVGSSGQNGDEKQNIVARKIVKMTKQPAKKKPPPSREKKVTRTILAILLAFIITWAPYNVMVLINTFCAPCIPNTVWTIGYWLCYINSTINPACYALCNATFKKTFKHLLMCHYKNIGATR
Nature of the experiment: Binding affinity against Muscarinic acetylcholine receptor M2 using rabbit saphenous vein assay. The format is tissue-based. The settings on record: Oryctolagus cuniculus, target entry is the homologue from another species.

For experiment [7], the target named is Serotonin 3 (5-HT3) receptor (Homo sapiens) (UniProt P46098+A5X5Y0+O95264+Q70Z44+Q8WXA8). Kind of experiment: Binding affinity against 5-hydroxytryptamine 3 receptor […]. The format is cell-based. The settings on record: Oryctolagus cuniculus.
For experiment [8], the target named is 5-hydroxytryptamine receptor 2A (Homo sapiens) (UniProt P28223). The settings on record: Oryctolagus cuniculus.
The species named for experiment [9] is Oryctolagus cuniculus. Kind of experiment: Binding affinity against 5-hydroxytryptamine 4 receptor using rabbit saphenous vein assay. The format is tissue-based.
For another experiment, the target named is D(2) dopamine receptor (Rattus norvegicus, UniProt P61169). Kind of experiment: Binding affinity against Dopamine receptor D2 in rat striatum using [3H]-spiperone as radioligand. The format is tissue-based. The method, boiled down:
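Incubation was 30 min at 27 °C in Tris-HCl 50 mM/CaCl₂ 5 mM/0.1% ascorbate/10 mM pargyline buffer. Bound and free label were separated by filtration and counted by liquid scintillation. pK_i or pIC₅₀ is the mean of n ≥ 3.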

The target of experiment [10] is Histamine H2 receptor (Homo sapiens) (UniProt P25021). Kind of experiment: Binding affinity against H2 receptor using rabbit saphenous vein assay. The format is tissue-based. The settings on record: Oryctolagus cuniculus, target entry is the homologue from another species.
For a further experiment, the target named is D(1A) dopamine receptor (Rattus norvegicus, UniProt P18901). Kind of experiment: Binding affinity against dopamine receptor D1 in rat striatum using [3H]SCH-23390 as radioligand. The format is tissue-based. The method, boiled down: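 Displacement of [³H]SCH23390 (0.3 nM, about K_D) from rat striatum homogenate, with test compounds run in duplicate over a wide range. Incubation was 30 min at 27 °C in 50 mM Tris-HCl with 5 mM CaCl₂, 0.1% w/v ascorbate and 10 mM pargyline. Assays were filtered and washed with ice-cold buffer, and bound label was counted by scintillation. Results are pK_i or pIC₅₀, n ≥ 3.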

For experiment [11], the species on record is Oryctolagus cuniculus. Nature of the experiment: Binding affinity against 5-hydroxytryptamine 1 receptor using rabbit saphenous vein assay. The format is tissue-based. The essentials:
as §2

5-hydroxytryptamine receptor 1D (Homo sapiens), sequence (P28221 whole entry): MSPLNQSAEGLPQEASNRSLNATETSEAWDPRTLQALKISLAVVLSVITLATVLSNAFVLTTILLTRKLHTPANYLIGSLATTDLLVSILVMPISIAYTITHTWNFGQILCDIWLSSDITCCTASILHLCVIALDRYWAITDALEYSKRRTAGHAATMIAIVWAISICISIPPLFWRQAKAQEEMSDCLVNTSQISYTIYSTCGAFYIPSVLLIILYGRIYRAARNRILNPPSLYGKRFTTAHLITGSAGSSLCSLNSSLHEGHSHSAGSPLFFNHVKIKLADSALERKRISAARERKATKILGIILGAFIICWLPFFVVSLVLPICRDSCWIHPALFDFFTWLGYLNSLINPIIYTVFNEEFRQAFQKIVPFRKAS
5-hydroxytryptamine receptor 2A (Homo sapiens), sequence (P28223 whole entry): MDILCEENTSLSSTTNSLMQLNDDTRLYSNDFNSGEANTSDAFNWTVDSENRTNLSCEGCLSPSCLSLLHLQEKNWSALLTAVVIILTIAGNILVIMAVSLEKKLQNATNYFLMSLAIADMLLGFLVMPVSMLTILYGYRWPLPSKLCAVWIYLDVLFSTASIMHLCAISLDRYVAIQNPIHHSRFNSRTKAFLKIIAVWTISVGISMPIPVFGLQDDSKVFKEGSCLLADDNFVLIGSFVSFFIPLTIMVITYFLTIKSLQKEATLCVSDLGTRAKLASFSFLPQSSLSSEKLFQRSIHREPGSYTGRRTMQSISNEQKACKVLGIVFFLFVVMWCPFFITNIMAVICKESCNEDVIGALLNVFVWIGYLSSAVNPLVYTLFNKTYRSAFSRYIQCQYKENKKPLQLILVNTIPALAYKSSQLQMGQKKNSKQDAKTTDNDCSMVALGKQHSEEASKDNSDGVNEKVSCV
D(1A) dopamine receptor (Homo sapiens), sequence (P21728 whole entry): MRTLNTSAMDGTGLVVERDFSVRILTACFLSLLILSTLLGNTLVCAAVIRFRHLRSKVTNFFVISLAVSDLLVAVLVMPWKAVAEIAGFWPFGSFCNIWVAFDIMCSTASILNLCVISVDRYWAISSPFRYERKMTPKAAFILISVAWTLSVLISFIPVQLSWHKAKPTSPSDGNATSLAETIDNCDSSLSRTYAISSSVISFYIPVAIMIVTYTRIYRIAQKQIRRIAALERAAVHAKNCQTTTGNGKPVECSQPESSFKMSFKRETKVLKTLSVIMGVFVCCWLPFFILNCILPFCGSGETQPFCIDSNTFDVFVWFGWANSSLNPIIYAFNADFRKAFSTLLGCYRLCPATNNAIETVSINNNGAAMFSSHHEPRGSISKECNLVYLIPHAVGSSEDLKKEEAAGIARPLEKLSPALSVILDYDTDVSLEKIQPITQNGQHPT
D(2) dopamine receptor (Homo sapiens), sequence (P14416 whole entry): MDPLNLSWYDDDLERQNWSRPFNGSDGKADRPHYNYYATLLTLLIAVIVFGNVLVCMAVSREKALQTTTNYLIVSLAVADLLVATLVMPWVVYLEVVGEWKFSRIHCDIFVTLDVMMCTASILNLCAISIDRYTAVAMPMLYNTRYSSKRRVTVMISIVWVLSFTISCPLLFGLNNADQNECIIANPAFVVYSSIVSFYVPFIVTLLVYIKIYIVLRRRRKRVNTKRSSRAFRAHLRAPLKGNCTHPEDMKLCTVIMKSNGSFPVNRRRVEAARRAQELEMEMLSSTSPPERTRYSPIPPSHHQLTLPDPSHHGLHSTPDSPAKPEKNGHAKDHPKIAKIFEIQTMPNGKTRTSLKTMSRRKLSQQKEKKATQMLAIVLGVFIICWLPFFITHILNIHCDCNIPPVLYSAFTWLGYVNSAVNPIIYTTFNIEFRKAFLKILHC
D(1A) dopamine receptor, sequence (P18901 whole entry): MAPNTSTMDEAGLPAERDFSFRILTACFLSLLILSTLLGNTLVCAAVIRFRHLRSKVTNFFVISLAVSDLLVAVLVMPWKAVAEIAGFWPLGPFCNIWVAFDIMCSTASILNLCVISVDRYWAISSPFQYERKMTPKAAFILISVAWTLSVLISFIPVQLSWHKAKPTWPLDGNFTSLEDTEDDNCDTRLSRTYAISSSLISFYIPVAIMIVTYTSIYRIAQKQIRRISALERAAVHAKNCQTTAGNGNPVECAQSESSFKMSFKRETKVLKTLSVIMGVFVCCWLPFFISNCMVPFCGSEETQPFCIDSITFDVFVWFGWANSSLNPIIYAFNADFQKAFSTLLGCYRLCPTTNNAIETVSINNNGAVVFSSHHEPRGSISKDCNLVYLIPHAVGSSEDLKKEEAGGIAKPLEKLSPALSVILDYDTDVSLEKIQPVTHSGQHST
D(2) dopamine receptor, sequence (P61169 whole entry): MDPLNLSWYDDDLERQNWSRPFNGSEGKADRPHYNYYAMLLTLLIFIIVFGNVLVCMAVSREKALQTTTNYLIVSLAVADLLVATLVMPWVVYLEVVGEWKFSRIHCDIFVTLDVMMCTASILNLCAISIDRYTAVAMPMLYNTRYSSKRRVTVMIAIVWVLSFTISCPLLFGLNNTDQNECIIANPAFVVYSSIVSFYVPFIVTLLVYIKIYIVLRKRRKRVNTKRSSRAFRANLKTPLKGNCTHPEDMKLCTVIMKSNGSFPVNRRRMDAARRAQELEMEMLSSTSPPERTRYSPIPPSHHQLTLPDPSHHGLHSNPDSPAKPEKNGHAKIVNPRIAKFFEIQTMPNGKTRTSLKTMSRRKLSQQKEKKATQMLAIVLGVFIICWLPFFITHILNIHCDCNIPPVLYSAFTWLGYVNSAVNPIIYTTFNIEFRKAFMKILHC
Histamine H2 receptor (Homo sapiens), sequence (P25021 whole entry): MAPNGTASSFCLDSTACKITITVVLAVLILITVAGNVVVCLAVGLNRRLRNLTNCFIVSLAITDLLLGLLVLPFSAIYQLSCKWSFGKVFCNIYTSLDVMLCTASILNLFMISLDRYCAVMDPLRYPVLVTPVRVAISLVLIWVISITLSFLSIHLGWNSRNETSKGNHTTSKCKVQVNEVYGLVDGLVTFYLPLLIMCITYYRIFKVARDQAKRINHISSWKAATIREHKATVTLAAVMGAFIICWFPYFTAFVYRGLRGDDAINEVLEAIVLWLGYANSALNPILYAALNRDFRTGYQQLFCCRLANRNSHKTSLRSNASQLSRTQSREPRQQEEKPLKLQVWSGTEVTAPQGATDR

Consider `CN(C)CCc1c[nH]c2ccc(C[C@H]3COC(=O)N3)cc12` [ZOLMITRIPTAN], for which the Intrinsic activity (in the experiment filed under Oryctolagus cuniculus [1]; in [5]) was 0.77 throughout. Also, the p[A50] in [2] is 8.7; in experiment [3], less than 4; in [4], less than 4; in experiment [6], less than 4.5; in experiment [7], less than 4.5; in [8], 6.6. The p[A50] is 5.3 in the experiment filed under Oryctolagus cuniculus [9], less than 4.5 in experiment [10] and 6.8 in the experiment filed under Oryctolagus cuniculus [11]. The Kd on D(2) dopamine receptor is 0.04 nM; on D(1A) dopamine receptor, 0.3 nM.

As usually defined, the Kd is the concentration at which binding is half-saturated. A low value points to tighter binding.
